Measured values gathered from unrelated publications.
Each line is one published result; the experiments were not run side by side.
P2RY14: P2Y purinoceptor 14 (P2RY14, Homo sapiens, UniProt Q15391)
Nuclear receptor subfamily 4 group A member 2: Nuclear receptor subfamily 4 group A member 2 (Homo sapiens, UniProt P43354)
IRAK4: Interleukin-1 receptor-associated kinase 4 (IRAK4, Homo sapiens, UniProt Q9NWZ3)
CDKL1: Cyclin-dependent kinase-like 1 (CDKL1, Homo sapiens, UniProt Q00532)

target | assay | test system | conditions | measurement | result | SMILES
P2RY14 | cAMP, antagonist | HEK293 | 0.1 µM | inhibition | 34.8% | O=C(COc1ccc(C(F)(F)F)cc1)N[C@@H](Cc1c[nH]c2ccccc12)C(=O)O
Nuclear receptor subfamily 4 group A member 2 | thermal stability, DSF | – | 100 µM | ΔTm | 0.14 °C | CCN(CC)CCCC(C)Nc1ccnc2cc(Cl)ccc12 (centres unmarked)
P2RY14 | cAMP, antagonist | HEK293 | 0.1 µM | inhibition | 70.3% | CC(C)OC(=O)[C@H](Cc1c[nH]c2ccccc12)NC(=O)c1cccs1
Nuclear receptor subfamily 4 group A member 2 | thermal stability, DSF | – | 100 µM | ΔTm | -2.52 °C | CCCCCCCCC(=O)c1cc(O)c(O)c(O)c1
IRAK4 | enzyme activity, inhibitor, radiometric | – | 1 µM | remaining activity | 1.39% | CNC(=O)c1ccccc1Nc1nc(Nc2ccc(CO)cc2)ncc1Cl
P2RY14 | cAMP, antagonist | HEK293 | 0.1 µM | inhibition | 10.7% | CC(C)OC(=O)[C@H](Cc1c[nH]c2ccccc12)NC(=O)c1ccc2c(c1)OCO2
Nuclear receptor subfamily 4 group A member 2 | thermal stability, DSF | – | 100 µM | ΔTm | -1.88 °C | Cc1nc2c(Cl)cccn2c1NC(=O)c1ccc(-c2ccc(N(C)C)cc2)o1
Tyrosine-protein kinase JAK3, JH1 (JAK3, Homo sapiens, UniProt P52333) | cell-free assay, competition with immobilised ligand | – | 25 µM | remaining binding | 96% | N#Cc1ccc(NC(=O)Nc2ccccc2)cc1
P2RY14 | cAMP, antagonist | HEK293 | 0.1 µM | inhibition | 38.3% | CC(C)OC(=O)[C@H](Cc1c[nH]c2ccccc12)NC(=O)COc1ccc(Br)cc1
TRAF2 and NCK-interacting protein kinase (TNIK, Homo sapiens, UniProt Q9UKE5) | enzyme activity, inhibitor | – | 0.1 µM | inhibition | 10.5% | Cc1cc(O)c(-c2ccc([C@@H](C)CN(C)C)cc2)c2c1[nH]c(=O)c1sccc12
CDKL1 | binding, competition with immobilised ligand | – | 0.5 µM | remaining binding | 75% | CCCCC(=O)Nc1ccc(-c2ccc3ncn(CCC)c(=O)c3c2)cn1
P2RY14 | cAMP, antagonist | HEK293 | 0.1 µM | inhibition | 55.4% | CC(C)OC(=O)[C@H](Cc1c[nH]c2ccccc12)NC(=O)c1ccc2ccccc2n1
Nuclear receptor subfamily 4 group A member 2 | thermal stability, DSF | – | 100 µM | ΔTm | -11 °C | CCC(C)(C)C(=O)O[C@H]1C[C@@H](C)C=C2C=C[C@H](C)[C@H](CC[C@@H]3C[C@@H](O)CC(=O)O3)[C@H]21
Serine/threonine-protein kinase ULK1 (ULK1, Homo sapiens, UniProt O75385) | binding, competition with immobilised ligand | – | 1 µM | remaining binding | 11% | CNS(=O)(=O)c1ccc(Nc2ncc(C(F)(F)F)c(N3CCC[C@](C)(O)C3)n2)c(C)c1
P2RY14 | cAMP, antagonist | HEK293 | 0.1 µM | inhibition | 89.6% | CC(C)OC(=O)[C@H](Cc1c[nH]c2ccccc12)NC(=O)c1ccc2nccnc2c1
IRAK4 | enzyme activity, inhibitor, radiometric | – | 1 µM | remaining activity | 4.68% | CS(=O)(=NC#N)c1ccccc1Nc1nc(Nc2ccnc(CO)c2)ncc1Cl (centres unmarked)
Nuclear receptor subfamily 4 group A member 2 | thermal stability, DSF | – | 100 µM | ΔTm | -1.52 °C | COc1cccc(-c2ccc(NC(=O)C3=C(C(=O)O)CCC3)c(F)c2)c1
Calcium-dependent protein kinase 1 (CDPK1, Plasmodium falciparum, UniProt P62344) | binding | – | 0.1 µM | remaining binding | 36% | C1=C/COCc2cc(ccc2OCCN2CCCC2)Nc2nccc(n2)-c2cccc(c2)COC/1
Eosinophil peroxidase (Homo sapiens, UniProt P11678) | enzyme activity, inhibitor | – | 15 µM | remaining activity | 41.3% | NC/C(=C\F)COc1cccc(Cn2c(=S)[nH]c(=O)c3[nH]cnc32)c1
CDKL1 | binding | – | 1 µM | remaining binding | 94% | COc1ccc2oc(-c3ccc4nc(N)oc4c3)c/c(=N\c3ccccc3NC(=O)CCN)c2c1
